This is an account of results in PMC8988011 (The Journal of Biological Chemistry, 2022).

Usually IC50 stands for the concentration at which inhibition is half-maximal. Low values mean higher potency, high ones lower potency. The term Ki denotes a measure of affinity in units of concentration, obtained from inhibition or displacement. Low readings indicate tighter binding, high ones weaker binding.

Bounds are passed on as bounds.

One experiment concerns the target T1, LATS2 (Homo sapiens, UniProt Q9NRM7).
T1 sequence (Q9NRM7 553-1088 limits assumed): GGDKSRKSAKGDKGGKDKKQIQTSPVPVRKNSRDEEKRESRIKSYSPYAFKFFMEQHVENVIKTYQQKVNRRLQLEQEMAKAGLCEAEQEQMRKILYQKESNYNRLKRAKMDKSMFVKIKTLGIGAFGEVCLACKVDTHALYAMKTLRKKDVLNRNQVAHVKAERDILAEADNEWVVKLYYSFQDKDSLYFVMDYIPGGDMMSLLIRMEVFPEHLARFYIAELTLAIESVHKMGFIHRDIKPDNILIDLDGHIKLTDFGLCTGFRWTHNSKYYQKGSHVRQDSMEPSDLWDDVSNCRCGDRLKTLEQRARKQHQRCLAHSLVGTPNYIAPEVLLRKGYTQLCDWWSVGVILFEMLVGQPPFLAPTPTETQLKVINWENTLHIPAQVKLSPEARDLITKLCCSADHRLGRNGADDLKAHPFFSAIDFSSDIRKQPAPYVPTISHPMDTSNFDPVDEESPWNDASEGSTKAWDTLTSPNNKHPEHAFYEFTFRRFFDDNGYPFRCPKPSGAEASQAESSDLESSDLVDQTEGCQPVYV
In words: Kinase assay. Format: biochemical. In short, it runs like this:
(§1)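 LATS1 and LATS2 activity was measured with a fluorescence kinase/ADP kit following the maker's protocol in 384-well format. IC50 came from dose-response inhibition curves at 400 μM ATP. Mode of inhibition was assessed from Lineweaver-Burk plots of reaction velocity at ATP 100 to 400 μM. Three independent experiments, means ± SD.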

A further experiment deals with T2, LATS1 (Homo sapiens, UniProt O95835).
T2 sequence (O95835 589-1130 limits assumed): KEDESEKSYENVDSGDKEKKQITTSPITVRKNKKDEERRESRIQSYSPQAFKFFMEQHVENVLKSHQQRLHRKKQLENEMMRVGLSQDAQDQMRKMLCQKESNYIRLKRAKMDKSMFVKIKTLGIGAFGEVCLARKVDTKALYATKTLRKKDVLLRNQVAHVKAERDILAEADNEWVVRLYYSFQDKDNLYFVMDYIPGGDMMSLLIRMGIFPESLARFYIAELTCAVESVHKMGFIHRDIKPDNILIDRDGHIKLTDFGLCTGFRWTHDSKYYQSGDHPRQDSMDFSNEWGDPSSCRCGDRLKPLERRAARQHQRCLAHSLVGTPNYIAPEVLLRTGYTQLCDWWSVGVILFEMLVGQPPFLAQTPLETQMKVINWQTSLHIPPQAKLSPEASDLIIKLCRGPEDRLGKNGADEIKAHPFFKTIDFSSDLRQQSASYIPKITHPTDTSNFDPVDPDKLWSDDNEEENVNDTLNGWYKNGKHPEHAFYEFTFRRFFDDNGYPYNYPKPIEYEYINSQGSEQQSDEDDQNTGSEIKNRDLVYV
In words: Kinase assay. Format: biochemical. In outline: as §1

Experiment [1] has as its system SKOV3 cells. As to the kind of experiment: Growth in gellan gum–containing medium. As to conditions: 10 μM, maximally effective concentration. Format: cell-based, Human. In short, it runs like this: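 SKOV3 cells were suspended in medium with 0.015% (w/v) gellan gum and seeded at 2000 cells/well in 96-well flat-bottom low-attachment plates, 37 °C, 5% CO2. A test compound concentration series or DMSO vehicle was applied for 4 days. Cell number was read by ATP assay and expressed as % of DMSO control.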

Experiment [2] concerns mouse intestinal organoids. In words: Organoid culture in Matrigel. In kind it is cell-based. To be noted: 10 μM, up to 9 days, vs vehicle.
Another experiment deals with T3, SGK2 (Homo sapiens, UniProt Q9HBY8).
T3 sequence (Q9HBY8 1-367): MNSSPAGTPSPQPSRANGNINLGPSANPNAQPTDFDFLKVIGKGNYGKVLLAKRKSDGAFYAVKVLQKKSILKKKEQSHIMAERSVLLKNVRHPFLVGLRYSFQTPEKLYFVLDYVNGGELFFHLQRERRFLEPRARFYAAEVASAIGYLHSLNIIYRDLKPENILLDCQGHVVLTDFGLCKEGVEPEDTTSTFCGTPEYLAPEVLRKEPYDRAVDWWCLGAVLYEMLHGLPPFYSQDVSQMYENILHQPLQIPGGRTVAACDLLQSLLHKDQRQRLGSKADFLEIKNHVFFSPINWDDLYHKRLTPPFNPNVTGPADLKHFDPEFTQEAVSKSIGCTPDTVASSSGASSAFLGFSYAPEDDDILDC
In words: Kinase panel assay. In kind it is biochemical.

Experiment [3] has as its system LATS1-deleted or LATS2-deleted SKOV3 cells. In words: Growth of LATS knockout cells in U-bottom low-attachment plates, ATP assay. Format: cell-based, Human. To be noted: 10 μM, 4 days.
The subject of a further experiment is A431 cells. As to the kind of experiment: Hanging drop cell culture, ATP assay. In kind it is cell-based, Human. As to conditions: 10 μM, 2 days. In short, it runs like this: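 A431 cells at 50,000 cells/ml received 10 μM test compound or DMSO. They were then hung as 10 μl drops (15 per lid) over a PBS-filled dish and cultured 2 days at 37 °C. Pooled drops were assayed for cell number by ATP assay, as % of DMSO control. 11 independent experiments, means ± SD, Student's t test.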

Another experiment addresses MSK1 (Homo sapiens, UniProt O75582). In words: Kinase panel assay. In kind it is biochemical.
A further experiment deals with PKACβ (Homo sapiens, UniProt P22694). As to the kind of experiment: Kinase panel assay. Format: biochemical.
In a further experiment the target is p70S6K (Homo sapiens, UniProt P23443). As to the kind of experiment: Kinase panel assay. Format: biochemical.
p70S6K, sequence (P23443 whole entry): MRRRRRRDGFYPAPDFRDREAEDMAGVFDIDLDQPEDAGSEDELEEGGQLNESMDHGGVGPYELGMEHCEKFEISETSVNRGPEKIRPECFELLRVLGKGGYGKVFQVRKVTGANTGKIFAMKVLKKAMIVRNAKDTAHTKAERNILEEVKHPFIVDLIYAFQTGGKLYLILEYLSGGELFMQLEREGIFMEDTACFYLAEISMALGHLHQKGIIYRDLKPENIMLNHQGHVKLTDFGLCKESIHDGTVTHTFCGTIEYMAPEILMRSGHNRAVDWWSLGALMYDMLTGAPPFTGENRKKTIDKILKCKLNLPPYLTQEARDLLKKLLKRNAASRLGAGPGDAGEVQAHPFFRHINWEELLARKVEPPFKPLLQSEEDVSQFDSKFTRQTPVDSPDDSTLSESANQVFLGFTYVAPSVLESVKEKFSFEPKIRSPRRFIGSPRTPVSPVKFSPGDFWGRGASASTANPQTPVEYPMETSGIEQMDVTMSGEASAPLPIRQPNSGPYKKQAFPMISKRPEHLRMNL
Another experiment concerns MDCK cells. As to the kind of experiment: Cyst culture in Matrigel. Format: cell-based, canine. To be noted: 10 μM, 6 days. In short, it runs like this: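 MDCK cells at 1.1 × 10^4 cells/ml in medium with 0.2% Matrigel GFR were plated onto a pre-set Matrigel GFR layer (15 min, 37 °C). Medium holding 10-fold concentrated test compound or DMSO was added, and plates were incubated for 6 days at 37 °C. Cysts (>30 μm diameter) were counted and sized by automated imaging. Three independent experiments, means ± SD, Student's t test.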

Experiment [4] relates to SKOV3 cells. In words: Growth in 2D monolayer culture, ATP assay. In kind it is cell-based, Human. As to conditions: 10 μM; Fig. 1D. In short, it runs like this:
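SKOV3 monolayers were grown in medium without gellan gum on cell-attachable 96-well flat-bottom plates at 700 cells/well, 37 °C, 5% CO2, humidified. Cultures received 10 μM test compound or DMSO vehicle. Cell number was followed over time by ATP assay, and each day's value was normalized to day 0.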

The target of the next experiment is PKACα (Homo sapiens, UniProt P17612). In words: Kinase panel assay. Format: biochemical.
The next experiment concerns the target T4, SGK3 (Homo sapiens, UniProt Q96BR1).
T4 sequence (Q96BR1 1-496): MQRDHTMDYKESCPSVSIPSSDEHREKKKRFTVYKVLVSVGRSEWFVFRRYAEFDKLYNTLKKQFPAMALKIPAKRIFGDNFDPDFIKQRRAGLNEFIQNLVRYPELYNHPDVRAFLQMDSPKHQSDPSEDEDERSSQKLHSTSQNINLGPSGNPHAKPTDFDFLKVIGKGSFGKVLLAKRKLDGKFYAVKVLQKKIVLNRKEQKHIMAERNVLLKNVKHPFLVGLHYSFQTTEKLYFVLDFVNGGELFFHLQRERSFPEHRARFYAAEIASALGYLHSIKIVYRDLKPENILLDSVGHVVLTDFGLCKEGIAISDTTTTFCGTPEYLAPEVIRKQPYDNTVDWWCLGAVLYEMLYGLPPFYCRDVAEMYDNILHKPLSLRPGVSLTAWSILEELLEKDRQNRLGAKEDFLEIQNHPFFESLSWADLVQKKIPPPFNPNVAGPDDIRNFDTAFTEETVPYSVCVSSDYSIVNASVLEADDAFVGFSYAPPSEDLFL
In words: Kinase panel assay. Format: biochemical.

In experiment [5] the test system is SKOV3 cells. In words: Growth in U-bottom low-attachment plates. As to conditions: with GA-017, 4 days, Fig. 3J. Format: cell-based, Human.

MSK1, sequence (O75582 whole entry): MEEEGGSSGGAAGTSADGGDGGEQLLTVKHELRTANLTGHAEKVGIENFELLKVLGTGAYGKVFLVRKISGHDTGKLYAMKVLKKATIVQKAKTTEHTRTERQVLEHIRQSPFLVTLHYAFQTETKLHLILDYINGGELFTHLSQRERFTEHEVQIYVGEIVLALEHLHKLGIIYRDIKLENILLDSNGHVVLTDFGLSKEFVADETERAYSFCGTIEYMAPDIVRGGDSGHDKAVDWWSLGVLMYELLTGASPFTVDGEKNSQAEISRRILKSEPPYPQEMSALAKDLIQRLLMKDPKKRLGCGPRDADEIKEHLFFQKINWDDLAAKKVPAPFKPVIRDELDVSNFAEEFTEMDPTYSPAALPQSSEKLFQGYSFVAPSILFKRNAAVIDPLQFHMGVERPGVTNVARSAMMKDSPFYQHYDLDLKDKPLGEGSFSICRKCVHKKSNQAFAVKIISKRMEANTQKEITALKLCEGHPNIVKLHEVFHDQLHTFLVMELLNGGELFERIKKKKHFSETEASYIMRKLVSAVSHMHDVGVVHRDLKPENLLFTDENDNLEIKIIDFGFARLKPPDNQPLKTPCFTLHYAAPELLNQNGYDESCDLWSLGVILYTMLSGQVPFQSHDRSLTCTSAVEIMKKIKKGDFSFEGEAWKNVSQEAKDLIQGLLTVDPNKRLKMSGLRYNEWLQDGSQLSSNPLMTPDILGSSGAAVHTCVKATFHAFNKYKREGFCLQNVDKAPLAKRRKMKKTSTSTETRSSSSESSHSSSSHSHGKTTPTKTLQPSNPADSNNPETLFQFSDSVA

In the case of `CC/C(=N\NC(=O)C(C)Nc1ccccc1)c1ccc(O)c(C)c1O` (stereo not shown) [GA-002, (E)-N'-(1-(2,4-dihydroxy-3-methylphenyl)propylidene)-2-(phenylamino)propanehydrazide], the “inhibition of LATS2” value against LATS2 (compared with GA-017, Fig. S7) is given as “comparable inhibition”. Further, on LATS1 (compared with GA-017, Fig. S7), the “inhibition of LATS1” value is “comparable inhibition”.
For `CC/C(=N\NC(=O)NCc1cccc(O)c1)c1ccc(O)c(C)c1O` [GA-017, (E)-2-(1-(2,4-dihydroxy-3-methylphenyl)propylidene)-N-(3-hydroxybenzyl)hydrazine-1-carboxamide], in the experiment on SKOV3 cells [1], the “increase in the number of SKOV3 cells” value is “over 2 fold”. In addition, in [2], the “ex vivo formation of intestinal organoids” value is listed as “significantly enhanced the ex vivo formation of intestinal organoids”. In addition, the IC50 was under 40 nM at SGK2; 3.92 ± 0.42 nM at LATS2; under 40 nM against MSK1; 4.1 ± 0.79 nM against LATS1; under 40 nM at PKACβ; under 40 nM against p70S6K. In addition, the IC50 against PKACα and at SGK3 was under 40 nM in each case. Moreover, the Ki on LATS2 turned out to be 0.25 ± 0.03 nM; on LATS1, 0.58 ± 0.11 nM. In [3], the “growth-promoting effect on LATS1- or LATS2-deleted cells” value is listed as “did not exhibit a growth-promoting effect”. In the experiment with A431 cells, the “growth of spheroids formed in hanging drops” value was “promoted the growth of spheroids”. Further, in the experiment with MDCK cells, the “number of cysts versus vehicle control (DMSO)” value amounted to 1.5 fold. Further, the “cell growth under 2D conditions” value in the experiment with SKOV3 cells [4] is “did not affect cell growth”.
As for Verteporfin, in the experiment on SKOV3 cells [5], the “effect on the growth-promoting effect of GA-017” value is reported as “abolished the growth-promoting effect of GA-017”.
